Data reported in ChEMBL document CHEMBL2424551, “Synthesis, in vitro evaluation and molecular modelling of naphthalimide analogue as anticancer agents” (2013).
The source made the active and inactive calls. The calls are words filed in the database; no cut-off is given here.

Legend:
Assay type in all cases: functional
COLO 205 = assay: Growth inhibition of human COLO205 cells at 10 uM after 48 hrs by SRB assay; conditions: COLO 205, 48 h, read-out: GI
Outline: (§1)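 Cells grown in RPMI 1640 with 5% FBS and 2 mM L-glutamine, plated at 5000–40,000 cells/well by doubling time and preincubated 24 h (37 °C, 5% CO2); a time-zero plate is TCA-fixed. Single dose added, then 48 h incubation. Fixed with cold TCA, stained with 0.4% SRB, dye solubilized in 10 mM Tris base, absorbance at 515 nm; percent growth vs time-zero and untreated control.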

NCI-H23 = assay: Growth inhibition of human NCI-H23 cells at 10 uM after 48 hrs by SRB assay; conditions: NCI-H23, 48 h, read-out: GI; outline: as §1
SK-MEL-28 = assay: Growth inhibition of human SK-MEL-28 cells at 10 uM after 48 hrs by SRB assay; conditions: SK-MEL-28, 48 h, read-out: GI; outline: as §1
HOP-92 = assay: Growth inhibition of human HOP92 cells at 10 uM after 48 hrs by SRB assay; conditions: HOP-92, 48 h, read-out: GI; outline: as §1
K562 = assay: Growth inhibition of human K562 cells at 10 uM after 48 hrs by SRB assay; conditions: K562, 48 h, read-out: GI; outline: as §1
RXF 393 = assay: Growth inhibition of human RXF393 cells at 10 uM after 48 hrs by SRB assay; conditions: RXF 393, 48 h, read-out: GI; outline: as §1
CAKI-1 = assay: Growth inhibition of human Caki1 cells at 10 uM after 48 hrs by SRB assay; conditions: CAKI-1, 48 h, read-out: GI; outline: as §1
A549 = assay: Growth inhibition of human A549 cells at 10 uM after 48 hrs by SRB assay; conditions: A549, 48 h, read-out: GI; outline: as §1
SN12C = assay: Growth inhibition of human SN12C cells at 10 uM after 48 hrs by SRB assay; conditions: read-out: GI
Outline: (§2)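 NCI 60-cell-line screen with a single 10 µM dose. Cells are grown in RPMI 1640 with 5% FBS and 2 mM L-glutamine, plated at 5000–40,000 cells/well according to doubling time, and preincubated 24 h at 37 °C, 5% CO2; time-zero plates are TCA-fixed at that point. Drug exposure is 48 h. Adherent cells are fixed with cold TCA, stained with 0.4% SRB in 1% acetic acid and read at 515 nm. Percent growth is calculated relative to time-zero and untreated controls and reported as GI%.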

TK-10 = assay: Growth inhibition of human TK10 cells at 10 uM after 48 hrs by SRB assay; conditions: TK-10, 48 h, read-out: GI; outline: as §2
SNB-19 = assay: Growth inhibition of human SNB19 cells at 10 uM after 48 hrs by SRB assay; conditions: SNB-19, 48 h, read-out: GI; outline: as §2
DU-145 = assay: Growth inhibition of human DU145 cells at 10 uM after 48 hrs by SRB assay; conditions: DU-145, 48 h, read-out: GI; outline: as §1
SW-620 = assay: Growth inhibition of human SW620 cells at 10 uM after 48 hrs by SRB assay; conditions: SW-620, 48 h, read-out: GI; outline: as §2
MDA-MB-231 = assay: Growth inhibition of human MDA-MB-231 cells at 10 uM after 48 hrs by SRB assay; conditions: MDA-MB-231, 48 h, read-out: GI; outline: as §1
MDA-MB-468 = assay: Growth inhibition of human MDA-MB-468 cells at 10 uM after 48 hrs by SRB assay; outline: as §1
T47D = assay: Growth inhibition of human T47D cells at 10 uM after 48 hrs by SRB assay; conditions: read-out: GI; outline: as §2
IGROV-1 = assay: Growth inhibition of human IGROV1 cells at 10 uM after 48 hrs by SRB assay; conditions: IGROV-1, 48 h, read-out: GI; outline: as §1
MCF7 = assay: Growth inhibition of human MCF7 cells at 10 uM after 48 hrs by SRB assay; conditions: MCF7, 48 h, read-out: GI; outline: as §1
SK-MEL-5 = assay: Growth inhibition of human SK-MEL-5 cells at 10 uM after 48 hrs by SRB assay; conditions: SK-MEL-5, 48 h, read-out: GI; outline: as §1
HCT-15 = assay: Growth inhibition of human HCT15 cells at 10 uM after 48 hrs by SRB assay; conditions: HCT-15, 48 h, read-out: GI; outline: as §1
Malme-3M = assay: Growth inhibition of human MALME-3M cells at 10 uM after 48 hrs by SRB assay; conditions: read-out: GI; outline: as §1
786-0 = assay: Growth inhibition of human 786-0 cells at 10 uM after 48 hrs by SRB assay; conditions: 786-0, 48 h, read-out: GI; outline: as §1
HOP-62 = assay: Growth inhibition of human HOP62 cells at 10 uM after 48 hrs by SRB assay; conditions: HOP-62, 48 h, read-out: GI; outline: as §1
SNB-75 = assay: Growth inhibition of human SNB75 cells at 10 uM after 48 hrs by SRB assay; conditions: SNB-75, 48 h, read-out: GI; outline: as §2

SMILES	inhibition of growth at 10 µM (COLO 205) [%]	inhibition of growth at 10 µM (NCI-H23) [%]	inhibition of growth at 10 µM (SK-MEL-28) [%]	inhibition of growth at 10 µM (HOP-92) [%]	inhibition of growth at 10 µM (K562) [%]	inhibition of growth at 10 µM (RXF 393) [%]	inhibition of growth at 10 µM (CAKI-1) [%]	inhibition of growth at 10 µM (A549) [%]	inhibition of growth at 10 µM (SN12C) [%]	inhibition of growth at 10 µM (SNB-19) [%]	inhibition of growth at 10 µM (DU-145) [%]	inhibition of growth at 10 µM (SW-620) [%]	inhibition of growth at 10 µM (MDA-MB-231) [%]	inhibition of growth at 10 µM (T47D) [%]	inhibition of growth at 10 µM (MCF7) [%]	inhibition of growth at 10 µM (SK-MEL-5) [%]	inhibition of growth at 10 µM (HCT-15) [%]	inhibition of growth at 10 µM (Malme-3M) [%]	inhibition of growth at 10 µM (786-0) [%]	inhibition of growth at 10 µM (HOP-62) [%]	also measured
O=c1c2cccc3c(Nc4ccccn4)ccc(c32)c2nc3ccccc3n12	29	34.5	< 20	45.1	53.5	< 20	48.2	29.1	28.3	< 20	< 20	22.9	29.4	53.4	71.3	48.2	40.8	< 20	< 20	32.2	inhibition of growth at 10 µM (TK-10): 34.2%; growth inhibition (GI) (MDA-MB-468): Active; inhibition of growth at 10 µM (IGROV-1): 43.4%; inhibition of growth at 10 µM (SNB-75): 21.4%
O=c1c2cccc3c(Nc4ccc(Br)cn4)ccc(c32)c2nc3ccccc3n12	< 20	< 20	27.1	37.6	< 20	< 20	< 20	< 20	< 20	< 20	< 20	< 20	33.8	81.6	95.8	23.8	28	< 20	< 20	< 20	inhibition of growth at 10 µM (TK-10): 21.9%; growth inhibition (GI) (MDA-MB-468): Active; inhibition of growth at 10 µM (IGROV-1): 51.1%; inhibition of growth at 10 µM (SNB-75): 56%
O=c1c2cccc3c(Nc4c(F)cccc4F)ccc(c32)c2nc3ccccc3n12	< 20	< 20	< 20	35.8	< 20	< 20	38	< 20	< 20	< 20	< 20	< 20	< 20	47.3	79.6	< 20	24.5	< 20	< 20	< 20	growth inhibition (GI) (MDA-MB-468): Active; inhibition of growth at 10 µM (IGROV-1): 46.6%; inhibition of growth at 10 µM (SNB-75): 20.1%
O=c1c2cccc3c(NCCO)ccc(c32)c2nc3ccccc3n12	< 20	22.2	< 20	40	< 20	< 20	< 20	< 20	< 20	< 20	< 20	< 20	< 20	31.7	57.5	20.2	< 20	< 20	< 20	< 20	inhibition of growth at 10 µM (TK-10): < 20%; inhibition of growth at 10 µM (MDA-MB-468; MDA-MB-468, 48 h, read-out: GI): 81.1%; inhibition of growth at 10 µM (IGROV-1): 63.5%; inhibition of growth at 10 µM (SNB-75): < 20%
O=c1c2cccc3c(NC4CCCCC4)ccc(c32)c2nc3ccccc3n12	24.4	54	< 20	51.5	33.1	< 20	52.8	33.5	< 20	< 20	< 20	< 20	< 20	67.5	86.5	33.9	25.2	< 20	< 20	< 20	inhibition of growth at 10 µM (TK-10): 22.6%; growth inhibition (GI) (MDA-MB-468): Active; inhibition of growth at 10 µM (IGROV-1): 58.8%; inhibition of growth at 10 µM (SNB-75): < 20%
O=c1c2cccc3c(Nc4ccc(F)cc4)ccc(c32)c2nc3ccccc3n12	< 20	< 20	< 20	46.8	< 20	< 20	20.1	< 20	< 20	22.4	< 20	< 20	29.1	76.6	89.9	29.6	28.9	< 20	< 20	< 20	inhibition of growth at 10 µM (TK-10): 24.7%; growth inhibition (GI) (MDA-MB-468): Active; inhibition of growth at 10 µM (SNB-75): 29.2%
CCCCNc1ccc2c3c1cccc3c(=O)n1c3ccccc3nc21	< 20	40	< 20	38.8	21.2	< 20	56.8	23.4	< 20	< 20	< 20	< 20	20.2	64.3	89.7	24.5	23.8	< 20	< 20	< 20	inhibition of growth at 10 µM (TK-10): 29.8%; growth inhibition (GI) (MDA-MB-468): Active; inhibition of growth at 10 µM (IGROV-1): 58.2%; inhibition of growth at 10 µM (SNB-75): 26.6%
